Assays:
Mus musculus = test: Toxicity in mouse at 1600 mg/kg/day, po measured for 20 days; type: organism-based; set-up: route oral; conditions: in vivo, 480 h
How it was run: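 Ten specific-pathogen-free mice, 4 weeks old, acclimated for one week at 20 ± 2 °C and 50 ± 10% relative humidity, weighing 20 ± 2 g. Mice were fasted 4 h, then given a single oral gavage in carboxymethyl cellulose (10 ml/kg; dosing solution 160 mg/ml). Vehicle served as negative control. Clinical signs and mortality were followed 20 days, then organs were examined at autopsy.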

Tyrosinase [1] = target: T1, Tyrosinase (Agaricus bisporus, UniProt O42713); test: Inhibition of mushroom tyrosinase assessed as oxidation of L-DOPA by Lineweaver-Burke plot analysis
T1 sequence (O42713 whole entry): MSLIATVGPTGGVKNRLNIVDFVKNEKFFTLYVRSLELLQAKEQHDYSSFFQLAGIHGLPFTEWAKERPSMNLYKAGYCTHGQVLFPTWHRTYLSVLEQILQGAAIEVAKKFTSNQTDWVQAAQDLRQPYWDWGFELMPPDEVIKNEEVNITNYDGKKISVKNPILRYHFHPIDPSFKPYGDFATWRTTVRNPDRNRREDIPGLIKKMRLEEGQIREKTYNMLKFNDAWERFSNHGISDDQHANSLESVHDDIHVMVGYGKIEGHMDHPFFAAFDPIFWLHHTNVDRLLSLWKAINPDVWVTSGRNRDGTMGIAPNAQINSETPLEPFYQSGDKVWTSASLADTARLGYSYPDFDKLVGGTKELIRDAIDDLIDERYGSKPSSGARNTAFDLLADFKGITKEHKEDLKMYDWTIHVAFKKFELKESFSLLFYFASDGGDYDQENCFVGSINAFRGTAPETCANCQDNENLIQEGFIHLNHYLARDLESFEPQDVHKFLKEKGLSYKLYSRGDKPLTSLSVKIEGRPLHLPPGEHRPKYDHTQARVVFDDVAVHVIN
How it was run: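 Kinetics use the same pre-incubation (10 min, 25 °C, 50 mM phosphate pH 6.8) and measurement time as the IC50 assay, with three inhibitor concentrations per compound including zero and L-DOPA varied. Initial velocity taken from absorbance change over time. Lineweaver–Burk plots were drawn, and KI was obtained from a secondary plot of intercept versus inhibitor concentration.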

Tyrosinase [2] = target: T1, Tyrosinase; test: Inhibition of mashroom tyrosinase assessed as oxidation of L-DOPA by spectrophotometry
How it was run: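 Mushroom tyrosinase diphenolase activity with L-DOPA as substrate. Compounds dissolved in DMSO and diluted with phosphate buffer pH 6.8, final DMSO 2.0%. Thirty units of enzyme pre-incubated with compound in 50 mM phosphate buffer (pH 6.8) for 10 min at 25 °C. Triplicate per concentration. IC50 interpolated from log concentration–inhibition curves (at least eight points), mean of three experiments.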

SMILES | Ki (Tyrosinase [1]) [µM] | IC50 (Tyrosinase [2]) [µM] | Activity (Mus musculus)
COP(=O)(OC)OCCOc1ccc(C=O)cc1 | 36.8 | 59 | Non-toxic
COC(=O)C1CCCN1C(=O)COc1ccc(C=O)cc1 (stereo not drawn) |  | 760 | 
COC(=O)C(CCSC)NC(=O)COc1ccc(C=O)cc1 (stereo not drawn) |  | 400 | 
CCCCOCCOc1ccc(C=O)cc1 |  | 3260 | 
O=Cc1ccc(OCCOC(=O)CCC(=O)O)cc1 |  | 620 | 
CCOP(=O)(OCC)OCCOc1ccc(C=O)cc1 |  | 550 | 
COC(=O)C(Cc1c[nH]c2ccccc12)NC(=O)COc1ccc(C=O)cc1 (stereo not drawn) | 54 | 110 | 
CCC(C)C(NC(=O)COc1ccc(C=O)cc1)C(=O)OC (stereo not drawn) |  | 460 | 
COCCOCCOc1ccc(C=O)cc1 |  | 900 | 
COC(=O)C(Cc1ccc(O)cc1)NC(=O)COc1ccc(C=O)cc1 (stereo not drawn) |  | 220 | 
COC(=O)C(CC(C)C)NC(=O)COc1ccc(C=O)cc1 (stereo not drawn) |  | 1650 | 
COC(=O)C(Cc1ccccc1)NC(=O)COc1ccc(C=O)cc1 (stereo not drawn) |  | 480 | 

Further lines, with some results ahead:

Ki (Tyrosinase [1]) [µM] | IC50 (Tyrosinase [2]) [µM] | SMILES | Activity (Mus musculus)
 | 590 | O=Cc1ccc(OCC2CO2)cc1 (stereo not drawn) | 
125 | 160 | COC(=O)C(C)NC(=O)COc1ccc(C=O)cc1 (stereo not drawn) | 
 | 750 | COCC(O)COc1ccc(C=O)cc1 (stereo not drawn) | 
 | 370 | O=Cc1ccc(OCOCCO)cc1 | 
 | 620 | COCCCCOc1ccc(C=O)cc1 | 
 | 270 | O=Cc1ccc(OCOC(CO)CO)cc1 | 
 | 1260 | O=Cc1ccc(OCC(O)CO)cc1 (stereo not drawn) | 
 | 820 | O=Cc1ccc(OCCOP(=O)(O)O)cc1 | 
117 | 170 | COC(=O)CNC(=O)COc1ccc(C=O)cc1 | 
 | 660 | COCCOc1ccc(C=O)cc1 | 
 | 2550 | O=Cc1ccc(OCCO)cc1 | 

— ChEMBL document CHEMBL1154720, “Synthesis and biological evaluation of novel 4-hydroxybenzaldehyde derivatives as tyrosinase inhibitors” (Eur J Med Chem, 2010)
